This is an account of results in ChEMBL document CHEMBL1150387, “Development and experimental validation of a docking strategy for the generation of kinase-targeted libraries” (J Med Chem, 2008).

The inhibition is how much of the control response was suppressed.

The target in experiment [1] is Mitogen-activated protein kinase 14 (Homo sapiens) (UniProt Q16539). Description: Inhibition of p38alpha at 10 uM by HTRF assay relative to control. Put shortly:
(§1)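 HTRF kinase assay, one panel of kinases. Inhibitor stock 50 µM in 100% DMSO; tested at 10 µM. ATP and substrate at final levels near Km. Final buffer: 50 mM Hepes/NaOH pH 7.4, 40 µM Na3VO4, 0.005% Tween-20, 1 mM DTT, MnCl2 or MgCl2 at kinase-dependent levels. Started by adding ATP/substrate. Reaction run at room temperature, time varied by kinase. Detection mix in 50 mM Hepes pH 7.4, 0.1% BSA, 150 mM KF, incubated ≥1 h at room temperature. Activity expressed as % of uninhibited control; n=2.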
Background: In TR-FRET formats the signal depends on donor and acceptor labels being close together.

For experiment [2], the target named is T1, Inhibitor of nuclear factor kappa-B kinase subunit beta (Homo sapiens) (UniProt O14920).
T1 sequence (whole entry): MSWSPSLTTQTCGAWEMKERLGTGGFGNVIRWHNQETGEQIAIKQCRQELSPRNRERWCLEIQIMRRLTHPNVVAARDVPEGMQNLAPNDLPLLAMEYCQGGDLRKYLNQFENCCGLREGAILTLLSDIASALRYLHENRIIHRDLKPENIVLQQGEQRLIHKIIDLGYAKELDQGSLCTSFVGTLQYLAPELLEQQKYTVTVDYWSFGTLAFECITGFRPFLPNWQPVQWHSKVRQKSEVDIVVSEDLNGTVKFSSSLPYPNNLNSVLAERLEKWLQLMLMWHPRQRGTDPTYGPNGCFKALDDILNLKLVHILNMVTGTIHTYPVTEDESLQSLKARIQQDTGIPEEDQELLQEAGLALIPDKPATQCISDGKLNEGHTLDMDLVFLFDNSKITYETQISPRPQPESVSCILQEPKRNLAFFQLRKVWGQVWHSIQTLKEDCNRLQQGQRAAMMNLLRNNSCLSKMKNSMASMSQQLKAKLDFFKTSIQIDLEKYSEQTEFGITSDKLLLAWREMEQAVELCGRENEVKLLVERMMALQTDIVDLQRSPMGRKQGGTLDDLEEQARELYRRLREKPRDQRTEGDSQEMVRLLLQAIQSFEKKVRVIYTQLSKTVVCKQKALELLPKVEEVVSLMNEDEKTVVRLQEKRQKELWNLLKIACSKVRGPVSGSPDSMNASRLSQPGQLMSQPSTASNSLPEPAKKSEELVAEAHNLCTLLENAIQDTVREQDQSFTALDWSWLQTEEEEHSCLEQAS
Put plainly: Inhibition of IKK-beta at 10 uM by HTRF assay relative to control. The method, boiled down: as §1

Experiment [3] addresses Receptor-type tyrosine-protein kinase FLT3 (Homo sapiens) (UniProt P36888). Description: Inhibition of FLT3 at 10 uM by HTRF assay relative to control. The method, boiled down: as §1
In experiment [4] the target is Serine/threonine-protein kinase Chk2 (Homo sapiens) (UniProt O96017). Put plainly: Inhibition of CHK2 at 10 uM by HTRF assay relative to control. The method, boiled down: as §1
Chain of Serine/threonine-protein kinase Chk2 (Homo sapiens) (O96017 whole entry): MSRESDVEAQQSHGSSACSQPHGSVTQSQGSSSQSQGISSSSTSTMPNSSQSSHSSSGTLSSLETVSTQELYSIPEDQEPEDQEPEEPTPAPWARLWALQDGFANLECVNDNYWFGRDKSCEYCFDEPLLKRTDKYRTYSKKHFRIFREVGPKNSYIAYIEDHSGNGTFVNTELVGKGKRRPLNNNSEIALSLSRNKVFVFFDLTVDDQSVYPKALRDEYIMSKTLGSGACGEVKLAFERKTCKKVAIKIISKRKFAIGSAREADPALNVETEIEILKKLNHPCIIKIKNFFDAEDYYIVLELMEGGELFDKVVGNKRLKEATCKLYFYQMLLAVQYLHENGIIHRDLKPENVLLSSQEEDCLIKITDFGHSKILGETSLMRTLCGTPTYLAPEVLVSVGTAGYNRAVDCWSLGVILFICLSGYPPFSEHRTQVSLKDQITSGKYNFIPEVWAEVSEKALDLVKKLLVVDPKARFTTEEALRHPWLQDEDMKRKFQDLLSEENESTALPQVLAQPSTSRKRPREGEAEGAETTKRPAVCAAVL
Experiment [5] addresses Epidermal growth factor receptor (Homo sapiens) (UniProt P00533). Description: Inhibition of EGFR at 10 uM by HTRF assay relative to control. Put shortly: as §1
Experiment [6] concerns the target Tyrosine-protein kinase Lyn (Homo sapiens) (UniProt P07948). Put plainly: Inhibition of Lyn at 10 uM by HTRF assay relative to control. Put shortly: as §1
Experiment [7] addresses Rho-associated protein kinase 2 (Homo sapiens) (UniProt O75116). Put plainly: Inhibition of ROCK2 at 10 uM by HTRF assay relative to control. The method, boiled down:
as §1

Experiment [8] addresses T2, Tyrosine-protein kinase JAK3 (Homo sapiens) (UniProt P52333).
T2 sequence (whole entry): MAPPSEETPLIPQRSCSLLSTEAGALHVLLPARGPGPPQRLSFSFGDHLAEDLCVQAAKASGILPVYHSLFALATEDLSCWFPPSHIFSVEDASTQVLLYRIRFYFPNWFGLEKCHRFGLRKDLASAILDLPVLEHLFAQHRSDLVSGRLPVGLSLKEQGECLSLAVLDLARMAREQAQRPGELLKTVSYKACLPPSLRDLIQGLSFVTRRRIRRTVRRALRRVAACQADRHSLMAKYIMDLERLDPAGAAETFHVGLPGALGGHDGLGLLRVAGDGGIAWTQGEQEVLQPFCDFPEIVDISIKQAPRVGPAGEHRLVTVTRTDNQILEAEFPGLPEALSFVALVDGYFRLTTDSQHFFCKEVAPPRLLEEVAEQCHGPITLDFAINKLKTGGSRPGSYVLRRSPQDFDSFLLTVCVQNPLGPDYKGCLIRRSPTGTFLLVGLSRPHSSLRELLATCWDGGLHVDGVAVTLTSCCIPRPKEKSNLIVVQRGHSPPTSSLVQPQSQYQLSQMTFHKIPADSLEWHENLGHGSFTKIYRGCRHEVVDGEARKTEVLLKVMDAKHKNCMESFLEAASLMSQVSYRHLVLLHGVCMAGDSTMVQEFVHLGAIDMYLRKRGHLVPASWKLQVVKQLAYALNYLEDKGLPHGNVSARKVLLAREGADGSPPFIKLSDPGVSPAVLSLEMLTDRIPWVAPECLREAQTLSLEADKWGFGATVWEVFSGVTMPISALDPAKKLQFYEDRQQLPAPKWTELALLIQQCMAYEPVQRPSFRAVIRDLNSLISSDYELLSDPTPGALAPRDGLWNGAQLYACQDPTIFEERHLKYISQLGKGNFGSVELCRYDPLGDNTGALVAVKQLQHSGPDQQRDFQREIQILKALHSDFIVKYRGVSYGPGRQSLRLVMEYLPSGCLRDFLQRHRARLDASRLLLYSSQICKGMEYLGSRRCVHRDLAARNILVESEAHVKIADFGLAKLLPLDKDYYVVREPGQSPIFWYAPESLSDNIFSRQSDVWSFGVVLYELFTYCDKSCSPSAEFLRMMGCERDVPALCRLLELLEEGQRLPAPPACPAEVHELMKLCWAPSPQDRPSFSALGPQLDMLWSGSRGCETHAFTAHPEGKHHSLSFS
Description: Inhibition of JAK3 at 10 uM by HTRF assay relative to control. Put shortly: as §1

Experiment [9] concerns the target Tyrosine-protein kinase Lck (Homo sapiens) (UniProt P06239). Put plainly: Inhibition of Lck at 10 uM by HTRF assay relative to control. The method, boiled down:
as §1

In experiment [10] the target is Mitogen-activated protein kinase 8 (Homo sapiens) (UniProt P45983). Put plainly: Inhibition of JNK1 at 10 uM by HTRF assay relative to control. Put shortly:
as §1

Chain of Mitogen-activated protein kinase 8 (Homo sapiens) (P45983 whole entry): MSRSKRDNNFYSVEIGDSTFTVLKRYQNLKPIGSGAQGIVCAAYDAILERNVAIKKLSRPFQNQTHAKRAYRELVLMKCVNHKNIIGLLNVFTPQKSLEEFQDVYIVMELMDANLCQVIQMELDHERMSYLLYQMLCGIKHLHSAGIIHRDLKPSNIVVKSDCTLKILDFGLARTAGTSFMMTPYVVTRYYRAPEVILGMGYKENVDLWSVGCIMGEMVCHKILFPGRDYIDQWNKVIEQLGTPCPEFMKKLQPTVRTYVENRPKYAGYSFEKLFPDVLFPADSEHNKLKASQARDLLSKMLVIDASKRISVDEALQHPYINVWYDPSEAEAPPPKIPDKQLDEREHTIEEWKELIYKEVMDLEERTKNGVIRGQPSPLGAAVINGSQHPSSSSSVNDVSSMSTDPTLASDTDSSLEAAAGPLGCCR
Chain of Mitogen-activated protein kinase 14 (Homo sapiens) (Q16539 whole entry): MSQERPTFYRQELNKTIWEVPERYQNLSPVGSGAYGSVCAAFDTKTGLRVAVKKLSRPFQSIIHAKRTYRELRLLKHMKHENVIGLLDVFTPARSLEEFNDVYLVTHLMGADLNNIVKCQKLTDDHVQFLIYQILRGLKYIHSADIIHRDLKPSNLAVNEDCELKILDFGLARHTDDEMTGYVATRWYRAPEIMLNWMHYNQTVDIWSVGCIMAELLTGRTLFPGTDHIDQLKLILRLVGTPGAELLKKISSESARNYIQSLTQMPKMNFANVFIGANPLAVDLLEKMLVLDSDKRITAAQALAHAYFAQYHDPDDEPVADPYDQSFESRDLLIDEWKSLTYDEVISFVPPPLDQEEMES
Chain of Tyrosine-protein kinase Lck (Homo sapiens) (P06239 2-509 limits assumed): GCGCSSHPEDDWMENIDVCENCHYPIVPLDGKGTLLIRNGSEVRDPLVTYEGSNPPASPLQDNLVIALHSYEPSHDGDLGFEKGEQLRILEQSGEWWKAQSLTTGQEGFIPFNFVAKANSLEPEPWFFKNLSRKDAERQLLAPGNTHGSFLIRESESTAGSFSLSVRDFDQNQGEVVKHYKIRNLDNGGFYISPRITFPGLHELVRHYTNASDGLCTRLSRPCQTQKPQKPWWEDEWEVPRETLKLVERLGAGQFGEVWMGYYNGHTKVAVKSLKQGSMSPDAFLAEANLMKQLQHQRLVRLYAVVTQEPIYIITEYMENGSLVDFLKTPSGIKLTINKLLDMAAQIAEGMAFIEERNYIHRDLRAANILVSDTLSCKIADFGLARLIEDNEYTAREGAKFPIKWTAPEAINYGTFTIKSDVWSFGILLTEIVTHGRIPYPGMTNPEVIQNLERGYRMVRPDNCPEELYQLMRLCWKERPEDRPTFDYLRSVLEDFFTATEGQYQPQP
Chain of Tyrosine-protein kinase Lyn (Homo sapiens) (P07948 2-512 limits assumed): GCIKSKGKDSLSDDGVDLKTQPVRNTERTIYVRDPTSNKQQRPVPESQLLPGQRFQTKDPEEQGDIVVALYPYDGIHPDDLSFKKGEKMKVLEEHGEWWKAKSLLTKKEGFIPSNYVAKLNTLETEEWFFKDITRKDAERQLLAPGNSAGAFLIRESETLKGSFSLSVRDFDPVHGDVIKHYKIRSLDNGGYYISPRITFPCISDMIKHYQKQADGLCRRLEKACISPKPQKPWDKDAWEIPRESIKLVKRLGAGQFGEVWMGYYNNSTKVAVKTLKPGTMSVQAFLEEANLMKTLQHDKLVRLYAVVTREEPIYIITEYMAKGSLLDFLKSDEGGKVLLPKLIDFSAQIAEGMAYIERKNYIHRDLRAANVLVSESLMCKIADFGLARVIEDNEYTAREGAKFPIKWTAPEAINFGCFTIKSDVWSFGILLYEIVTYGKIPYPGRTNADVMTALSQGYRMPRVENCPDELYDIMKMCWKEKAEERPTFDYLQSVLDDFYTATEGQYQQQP
Chain of Epidermal growth factor receptor (Homo sapiens) (P00533 whole entry): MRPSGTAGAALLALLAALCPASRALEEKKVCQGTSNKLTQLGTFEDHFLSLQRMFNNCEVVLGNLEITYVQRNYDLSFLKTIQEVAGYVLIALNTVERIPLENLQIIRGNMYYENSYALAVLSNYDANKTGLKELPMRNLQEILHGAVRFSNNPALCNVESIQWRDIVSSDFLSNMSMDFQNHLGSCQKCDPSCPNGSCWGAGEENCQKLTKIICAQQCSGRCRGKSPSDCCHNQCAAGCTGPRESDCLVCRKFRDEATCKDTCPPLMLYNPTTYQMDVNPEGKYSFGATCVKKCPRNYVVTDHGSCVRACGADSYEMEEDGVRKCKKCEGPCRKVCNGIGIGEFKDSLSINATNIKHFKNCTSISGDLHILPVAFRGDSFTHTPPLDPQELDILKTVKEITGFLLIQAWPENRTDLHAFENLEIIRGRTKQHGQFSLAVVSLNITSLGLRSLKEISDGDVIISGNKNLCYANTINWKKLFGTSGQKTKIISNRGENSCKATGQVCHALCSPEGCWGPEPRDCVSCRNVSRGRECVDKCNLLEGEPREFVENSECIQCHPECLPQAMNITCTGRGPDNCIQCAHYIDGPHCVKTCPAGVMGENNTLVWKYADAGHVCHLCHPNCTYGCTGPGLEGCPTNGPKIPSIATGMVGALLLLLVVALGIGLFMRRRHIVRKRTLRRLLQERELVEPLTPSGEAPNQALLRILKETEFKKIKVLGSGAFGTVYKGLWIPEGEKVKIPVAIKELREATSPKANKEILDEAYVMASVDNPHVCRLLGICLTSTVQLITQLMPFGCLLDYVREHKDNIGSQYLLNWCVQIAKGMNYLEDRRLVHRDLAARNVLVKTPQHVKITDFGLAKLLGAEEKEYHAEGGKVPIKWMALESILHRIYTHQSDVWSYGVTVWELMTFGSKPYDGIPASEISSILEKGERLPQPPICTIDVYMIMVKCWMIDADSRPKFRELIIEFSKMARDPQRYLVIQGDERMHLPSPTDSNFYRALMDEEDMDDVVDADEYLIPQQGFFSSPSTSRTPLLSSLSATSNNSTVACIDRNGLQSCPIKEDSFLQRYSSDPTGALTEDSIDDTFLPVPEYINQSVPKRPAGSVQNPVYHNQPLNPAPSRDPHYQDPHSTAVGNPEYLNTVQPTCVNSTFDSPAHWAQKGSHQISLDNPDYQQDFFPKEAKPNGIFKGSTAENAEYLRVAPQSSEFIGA
Chain of Receptor-type tyrosine-protein kinase FLT3 (Homo sapiens) (P36888 whole entry): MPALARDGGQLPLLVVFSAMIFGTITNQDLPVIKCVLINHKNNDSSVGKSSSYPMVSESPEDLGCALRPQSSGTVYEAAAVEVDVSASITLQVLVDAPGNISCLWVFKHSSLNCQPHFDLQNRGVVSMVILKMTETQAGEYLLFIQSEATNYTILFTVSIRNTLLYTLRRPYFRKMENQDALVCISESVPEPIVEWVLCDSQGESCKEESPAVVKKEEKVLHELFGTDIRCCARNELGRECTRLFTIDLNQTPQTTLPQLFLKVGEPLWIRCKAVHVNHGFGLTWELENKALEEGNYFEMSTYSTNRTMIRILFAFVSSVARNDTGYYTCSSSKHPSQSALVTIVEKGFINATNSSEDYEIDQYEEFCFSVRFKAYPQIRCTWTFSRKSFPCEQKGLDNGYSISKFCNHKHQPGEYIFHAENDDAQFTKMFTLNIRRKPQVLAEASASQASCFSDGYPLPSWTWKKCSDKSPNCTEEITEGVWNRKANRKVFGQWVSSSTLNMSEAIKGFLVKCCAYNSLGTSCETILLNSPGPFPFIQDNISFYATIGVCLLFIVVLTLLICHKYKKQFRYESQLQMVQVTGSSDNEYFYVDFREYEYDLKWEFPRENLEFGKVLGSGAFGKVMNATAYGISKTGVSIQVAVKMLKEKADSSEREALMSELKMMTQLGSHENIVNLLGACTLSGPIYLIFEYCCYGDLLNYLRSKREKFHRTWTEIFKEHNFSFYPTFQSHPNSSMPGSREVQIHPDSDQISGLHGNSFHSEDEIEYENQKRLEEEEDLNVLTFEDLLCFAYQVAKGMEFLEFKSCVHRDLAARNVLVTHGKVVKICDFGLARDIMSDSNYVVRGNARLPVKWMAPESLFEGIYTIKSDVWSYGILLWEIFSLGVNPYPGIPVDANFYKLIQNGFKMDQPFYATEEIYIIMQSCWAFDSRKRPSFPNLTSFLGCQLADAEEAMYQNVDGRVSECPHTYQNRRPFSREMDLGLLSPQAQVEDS

Consider `CC(=O)N1CCN(C(=O)c2cccc(Nc3cc(N(C)c4cccc(C)c4)ncn3)c2)CC1`, for which the inhibition in [1] was determined as 4%; in experiment [2], 1%; in experiment [3] it was 29%; in experiment [4], 0%; in [5], 99%; in [6], 29%. The inhibition came out at 0% in experiment [7], 15% in [8], 27% in experiment [9] and 0% in experiment [10].
Turning to `O=C(c1nc(SCc2ccc(Cl)cc2)n2ccccc12)N1CCN(c2cc(Nc3cccc(Br)c3)ncn2)CC1`, the inhibition in experiment [1] is 6%; in [2] it was 1%; in [3] it was 0%; in experiment [4], 6%; in experiment [5], 0%; in experiment [6], 4%. For the same molecule, the inhibition in [7] was determined as 0%; in [8], 0%; in [9] it was 0%; in experiment [10], 7%.
As for `COC[C@@H]1CCCN1C(=O)C1CCCN1c1cc(Nc2cccc(Br)c2)ncn1` (stereo not given in full), the inhibition in experiment [1] is 0%; in [2], 1%; in [3], 0%; in experiment [4] it was 3%; in [5], 0%; in experiment [6] it was 0%. The inhibition was found to be 0% in experiment [7], 8% in [8], 0% in experiment [9] and 0% in [10].
For the molecule `Cc1cccc(N(C)c2cc(Nc3cccc(C(=O)N4CCCC5CCCCC54)c3)ncn2)c1` (stereo not given), the inhibition in [1] is 0%; in experiment [2], 7%; in experiment [3], 0%; in experiment [4], 2%; in [5], 84%; in experiment [6], 9%. For the same molecule, the inhibition in experiment [7] is 0%; in experiment [8] it was 0%; in experiment [9], 0%; in experiment [10] it was 2%.
Consider `COC[C@@H]1CCCN1C(=O)[C@@H]1CCCN1c1nccc(Nc2ccccc2)n1`, for which the inhibition in [1] was found to be 0%; in experiment [2], 6%; in experiment [3], 0%; in experiment [4], 3%; in experiment [5] it was 0%; in experiment [6], 0%. The inhibition in [7] was determined as 3%; in experiment [8] it was 1%; in experiment [9], 0%; in experiment [10], 0%.
For the molecule `Cc1cccc(Nc2nccc(Nc3cccc(C(=O)NCc4ccc(N(C)C)cc4)c3)n2)c1`, the inhibition was 0% in experiment [1]; 2% in experiment [2]; 54% in experiment [3]; 0% in [4]; 0% in experiment [5]; 9% in experiment [6]. Besides, the inhibition in experiment [7] turned out to be 4%; in [8], 6%; in experiment [9], 0%; in experiment [10], 0%.
Consider `Cc1cccc(N(C)c2cc(Nc3cccc(C(=O)N(C)CCc4ccccn4)c3)ncn2)c1`, for which the inhibition turned out to be 5% in [1]; 8% in [2]; 0% in [3]; 0% in experiment [4]; 97% in experiment [5]; 14% in experiment [6]. The inhibition in experiment [7] worked out at 0%; in [8], 7%; in experiment [9] it was 10%; in experiment [10], 0%.
In the case of `COC(=O)C(CO)NC(=O)[C@@H]1CCCN1c1nccc(Oc2cccc(C)c2)n1` (stereo not given in full), the inhibition in [1] is 7%; in [2], 1%; in experiment [3], 0%; in experiment [4], 3%; in experiment [5], 0%; in experiment [6] it was 6%. In addition, the inhibition in experiment [7] is 0%; in experiment [8], 0%; in [9] it was 0%; in [10], 5%.
Regarding `Cc1cccc(Nc2ncnc3c2CN(C(=O)c2ccc(N(C)C)c4ccccc24)CC3)c1`, the inhibition in experiment [1] amounted to 1%; in [2], 4%; in [3] it was 0%; in experiment [4], 2%; in experiment [5], 31%; in experiment [6], 9%. For the same molecule, the inhibition in [7] came out at 1%; in experiment [8], 0%; in experiment [9] it was 0%; in experiment [10] it was 0%.
On to `CN(C)c1ccc(C(=O)N2CCN(c3ncnc4c3CN(Cc3ccccc3)CC4)CC2)c2ccccc12`, for which the inhibition in [1] was found to be 4%; in [2], 1%; in experiment [3], 0%; in [4], 6%; in experiment [5] it was 0%; in experiment [6], 0%. In addition, the inhibition in [7] stood at 0%; in [8], 7%; in experiment [9] it was 0%; in [10], 6%.
